Screening data as filed in PubChem.
Rows were chosen to be rich in hits. Some 3.5% of all compounds tested hit in one or more screens of this group.
MrgX1 allo act = allosterically activates human MrgX1 receptor signaling. Q96LB2. MrgX1-HEK293, Fluo-4 calcium flux, FDSS; stronger effect = higher value. B-score at 10 µM. hit rate 0.63% among 310,000. AID 588675;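 active = plate-corrected calcium response at least 3 library SD above typical, normal starting fluorescence, not activating the receptor alone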;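 also: compound read alongside a low EC10 to EC30 dose of BAM8-22 agonist; peak minus trough fluorescence over baseline measured at the second addition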
Target sequence (Q96LB2 whole entry, looked up): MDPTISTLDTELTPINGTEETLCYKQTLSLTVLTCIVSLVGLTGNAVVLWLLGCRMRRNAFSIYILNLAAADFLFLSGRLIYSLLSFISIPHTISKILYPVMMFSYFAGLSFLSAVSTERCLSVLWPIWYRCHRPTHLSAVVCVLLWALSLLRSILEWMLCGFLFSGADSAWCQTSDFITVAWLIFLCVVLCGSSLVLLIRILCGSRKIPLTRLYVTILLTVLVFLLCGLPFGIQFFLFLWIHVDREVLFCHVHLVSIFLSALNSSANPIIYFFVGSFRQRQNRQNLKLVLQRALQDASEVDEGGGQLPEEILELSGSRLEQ
MrgX1 antag = antagonists of human MrgX1 receptor. Q96LB2. MRGX1-HEK293 calcium flux, Fluo-4, BAM8-22 antagonism; stronger effect = lower value. B-score at 10 µM. hit rate 1.3% among 310,000. AID 588676;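 active = calcium-response B-score plate-corrected more than 3 library SD below zero, starting fluorescence within 5 deviations, no agonist response on first addition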;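 also: peak minus trough fluorescence over baseline after final BAM8-22 challenge near maximal dose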
MrgX1 ag = activates human MrgX1 receptor signaling. Q96LB2. MrgX1-HEK293 cells, Fluo-4 calcium fluorescence, agonist mode; stronger effect = higher value. B-score at 10 µM. hit rate 0.44% among 310,000. AID 588627;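 active = calcium response B-score plate-corrected fluorescence ratio at least 3 library SD, with starting fluorescence B-score inside 5 SD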
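System – MrgX1-expressing HEK293 cells · Incubation – cells plated overnight, dye loaded 0.5 h 37 °C, 0.5 h room temperature · Technique – kinetic Fluo-4 NW fluorescence of intracellular calcium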
RGS4 block = human RGS4 inhibition | AID 463165 | HEK293 M3R/RGS4 inducible, Fluo-4 calcium flux; stronger effect = higher value; triggered by carbachol at its EC20 | hit rate 0.45% among 310,000 | P49798 | B-score at 10 µM;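 active = B-score, a plate-corrected calcium signal, over three deviations above library mean, with baseline fluorescence within five deviations of library mean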;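 also: RGS4 expression induced by doxycycline in cells with stable M3 receptor; B-score is computed from the integrated fluorescence ratio over baseline after carbachol; higher B-score means a larger calcium signal and so more RGS4 inhibition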
Target sequence (P49798 whole entry, looked up): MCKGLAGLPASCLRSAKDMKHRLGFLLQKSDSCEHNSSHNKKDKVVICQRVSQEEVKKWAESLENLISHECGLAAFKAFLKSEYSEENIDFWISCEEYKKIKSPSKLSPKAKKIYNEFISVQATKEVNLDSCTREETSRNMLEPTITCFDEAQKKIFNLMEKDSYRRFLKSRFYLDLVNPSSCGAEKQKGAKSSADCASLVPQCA
RGS4 pot = RGS4 potentiation or activation; B-score at 10 µM; HEK293 M3R/inducible RGS4, carbachol calcium flux Fluo4; stronger effect = lower value; hit rate 0.92% among 310,000;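 active = B-score of the integrated calcium signal more than 4 SD below the library mean, with starting fluorescence not abnormally high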;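 also: negative B-score means reduced calcium response which marks RGS4 activation or potentiation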
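Material: M3R-expressing HEK293 line, RGS4 induced by doxycycline | Schedule: Overnight RGS4 induction, 30 min dye load 37 °C, 20 min compound RT | Measured by: Fluo4 fluorescence kinetic imaging of calcium | Read-out: Integrated calcium ratio converted to B score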
MrgX1 allo conf = reconfirmed allosteric activator of human MrgX1 receptor; shares compounds with MrgX1 allo act; MrgX1-HEK293, Fluo-4 calcium fluorescence, FDSS; activation (ratio percentage), % at 10 µM; hit rate 13% among 1,200;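 active = ratio at least 3 SD above the weak peptide control, stable starting fluorescence, no direct agonism earlier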;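 also: compound followed by low BAM8-22 agonist challenge near EC20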
MrgX1 ant reconf = human MrgX1 receptor antagonism, re-confirmation screen; remaining BAM8-22 calcium response % of control (stronger effect = lower value), % at 10 µM; hit rate 19% among 2,300; MrgX1-HEK293, BAM8-22 calcium flux, Fluo-4; stronger effect = lower value; shares compounds with MrgX1 antag; AID 602420;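 active = remaining agonist calcium response no higher than 100% minus 3 SD of agonist-only control wells, with starting fluorescence near control levels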;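 also: agonist BAM8-22 given at a near maximal EC90 to ECmax level; peak minus minimum fluorescence divided by baseline after agonist addition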
HEK293 Ca flux = counter-screen for MrgX1 antagonists: effect in parental HEK293 cells; AID 624111; fluorescence ratio F(max-min)/F0 at 10 µM; Fluo-4 calcium fluorescence, FDSS; hit rate 2% among 4,000; shares compounds with MrgX1 antag;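 active = duplicate-averaged calcium fluorescence ratio at least three times the standard deviation of buffer wells, a nonspecific response in parental cells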
HEK293 Ca counter = counter-screen for MrgX1 allosteric activators: effect in parental HEK293 cells; shares compounds with MrgX1 antag; parental HEK293 calcium flux, Fluo-4 fluorescence ratio; stronger effect = higher value; fluorescence ratio F(max-min)/F0 at 10 µM; hit rate 0.4% among 4,000;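 active = calcium fluorescence ratio, averaged over duplicates, at least 3 SD of the buffer-well ratio, meaning a nonspecific response in receptor-free cells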;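 also: untransfected parental HEK293 lacking MrgX1 used as counterscreen for MrgX1 allosteric activators; fluorescence change taken during the second addition on a kinetic imager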
HEK293 Ca cntr2 = MrgX1 activator counter-screen hit in parental HEK293 cells | shares compounds with MrgX1 antag | Fluo-4 calcium fluorescence (FDSS); stronger effect = higher value | fluorescence ratio F(max-min)/F0 at 10 µM | hit rate 8.7% among 4,000;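 active = calcium fluorescence ratio at least three times the spread of buffer wells, meaning a non-specific response in parental cells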
* = called active by the depositor; i = inactive; / = no result shown.

SMILES	MrgX1 allo act	MrgX1 antag	MrgX1 ag	RGS4 block	RGS4 pot	MrgX1 allo conf	HEK293 Ca flux	HEK293 Ca counter	HEK293 Ca cntr2	others
Cc1sc2ncnc(N3CCCC(C)C3)c2c1C (stereo not drawn)	27.8*	i	i	i	i	24.9%*	i	i	i
COc1cc2c(cc1OC)C(COc1ccc(C(C)C)cc1)NCC2 (stereo not drawn)	i	i	i	i	i	/	/	/	/
CC(=O)Nc1ccc(/C=N\NC(=O)CNS(=O)(=O)c2ccc([N+](=O)[O-])cc2)cc1	i	i	i	i	i	/	/	/	/
Cc1ccc(S(=O)(=O)c2cc3ccccc3oc2=O)cc1	i	i	i	i	i	/	/	/	/
CC(=O)Nc1ccc(Nc2cc(C)nc3c(-c4ccc(Cl)cc4)cnn23)cc1	i	i	i	i	i	/	/	/	/
O=S(=O)(NCC1(N2CCOCC2)CCCCC1)c1ccccc1Cl	i	i	i	i	i	/	/	/	/
Cc1ccc(-c2cnn3c(N4CCOCC4)cc(C)nc23)cc1	i	i	i	i	i	/	/	/	/
CCC(C)N1CCC2(CC1)N=c1c(c3c4c5c(C)c(O)c3c(O)c1=NC(=O)C(C)=CC=C[C@H](C)[C@H](O)[C@@H](C)[C@@H](O)[C@@H](C)[C@H](OC(C)=O)[C@H](C)[C@@H](OC)C=CO[C@@](C)(O5)C4=O)N2 (stereo partly drawn)	i	i	i	/	/	/	/	/	/
NC(=O)CSc1nc(C23CC4CC(CC(C4)C2)C3)nc2ccccc12	16.8*	i	i	i	i	14.3%*	i	i	i
C=CCN(CC=C)C(=S)NC(=O)c1ccc(C)c(Br)c1	8.32*	i	i	i	i	i	i	i	i
Cc1ccc(NC(=S)NNC(=O)CSc2nc3ccccc3c(=O)n2-c2ccc(C)cc2)cc1	20.7*	i	i	i	i	i	i	i	i
CC(C)(C)Sc1ccc2nc3c(n2c1)CCCC3	16.4*	i	i	i	i	i	i	i	i
CCOc1ccc(-c2[nH]ncc2-c2ccccc2)c(O)c1	12.8*	i	i	i	i	17.5%*	i	i	i
O=c1c(-c2ccccc2)c(-c2ccccc2)oc2cc(O)cc(O)c12	i	i	i	i	i	/	/	/	/
CCOC(=O)c1c(C)nc2c(c1-c1ccc(Cl)cc1)C(=O)CC(C)(C)C2	8.61*	-4.8*	i	i	i	i	i	i	i	MrgX1 ant reconf=i
COc1ccccc1CCNC(=O)CNC(=O)Cc1cccc2ccccc12	i	i	i	i	i	/	/	/	/
CCOC(=O)c1c(-c2ccccc2)oc2ccc(OCC)cc12	i	i	i	i	i	/	/	/	/
O=C(Nc1ccc([N+](=O)[O-])cc1)N1CCCCC1	i	i	i	i	i	/	/	/	/
O=C(Nc1cc(F)c(Br)cc1F)c1ccc(Cl)cc1	21.4*	i	i	i	i	10.1%*	i	i	i
CCc1cccc(NC(=O)C2CCN(S(=O)(=O)c3ccc4[nH]c(=O)ccc4c3)CC2)c1	i	i	i	i	i	/	/	/	/
CCN(CC)c1ccc(-c2sc(Nc3ccccc3)n[n+]2-c2ccc(F)cc2)cc1	i	i	i	i	i	/	/	/	/
CCc1sc(NC(=O)CCC(=O)O)nc1-c1cc2ccccc2oc1=O	i	i	i	i	i	/	/	/	/
CN(Cc1ccccc1)C(NC(=O)c1ccco1)C(Cl)(Cl)Cl (stereo not drawn)	6.62*	i	i	i	i	i	i	i	i
O=C(NC1CC1)c1cc2c(F)cccc2s1	i	i	i	i	i	/	/	/	/
CC1CC(C)CN(C2CCCCC2NS(=O)(=O)c2ccc(Cl)cc2)C1 (stereo not drawn)	8.24*	i	i	i	i	i	i	i	i
SMILES	MrgX1 allo act	MrgX1 antag	MrgX1 ag	RGS4 block	RGS4 pot	MrgX1 allo conf	HEK293 Ca flux	HEK293 Ca counter	HEK293 Ca cntr2	others
Cc1c(-c2nc(N)nc(Nc3ccccc3)n2)oc2ccccc12	19.7*	i	i	i	i	i	i	i	i
CCN(CC)C(=O)c1cc2sc3ccccc3c2s1	9.13*	i	i	i	i	i	i	i	i
Cc1nc(=O)c(-c2ccccc2)c(C)n1-c1ccc(S(N)(=O)=O)cc1	i	i	i	i	i	/	/	/	/
O=C(N/N=C\c1c(O)ccc2ccccc12)c1ccc(O)cc1	i	i	i	i	i	/	/	/	/
Cc1cc(Cl)ccc1OC(C)C(=O)Nc1ccc(S(=O)(=O)Nc2cnc3ccccc3n2)cc1 (stereo not drawn)	7.59*	-6.74*	i	i	i	i	i	i	i	MrgX1 ant reconf=81.0%*
CC1(C)Cc2c(cnn2-c2ccc(F)cc2)C(NC(=O)CN2CCCC2=O)C1 (stereo not drawn)	i	i	i	i	i	/	/	/	/
Cc1nc2c3cc(F)ccc3n(Cc3ccccc3F)c2s1	8.98*	i	i	i	i	i	i	i	i
Cc1ccc([N+](=O)[O-])cc1S(=O)(=O)Nc1ccc(-c2ccc(N3CCOCC3)nn2)cc1	28.8*	i	i	i	i	8.1%*	i	i	i
COCCCNC(=O)CN1C(=O)COc2ccc(S(=O)(=O)N3CCCCCC3)cc21	i	i	i	i	i	/	/	/	/
CSc1nnc(-c2ccccc2N=Cc2c(C)[nH]n(-c3ccc4ccccc4c3)c2=O)c(=O)[nH]1	11.6*	i	i	i	i	i	i	i	i
O=C(NC1CCCCC1)c1cc(-c2cccc(Cl)c2)on1	i	i	i	i	i	/	/	/	/
COCCCn1c(=O)c2ccccc2n(CC(=O)N2CCCc3ccccc32)c1=O	i	i	i	i	i	/	/	/	/
Cc1cc(Cl)ccc1NC(=S)NCC(O)c1ccccc1 (stereo not drawn)	22.3*	i	i	i	i	i	i	i	i
